Assay [1] is described as follows: Antiischemic activity against Na2S2O4-induced hypoxia/reoxygenation cell injury in neonatal rat primary cardiac myocytes assessed as increase in cell survival rate at 10^-6 mol/L by MTT assay. The format is functional, Cardiac muscle cell. The gist of the method: (§1)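 Neonatal rat primary cardiomyocytes, six wells per group. Hypoxia induced with 50 mmol/L Na2S2O4 in serum-free DMEM for 2 h, then reoxygenated 4 h in DMEM with 10% serum. Drug added in serum-free DMEM 1 h before reoxygenation, final 10^-6, 10^-5, 10^-4 mol/L. MTT (5 mg/mL) for 4 h, formazan dissolved in DMSO, A490. Survival = treated OD/normal control OD.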

The nature of assay [2]: Antiischemic activity against Na2S2O4-induced hypoxia/reoxygenation cell injury in neonatal rat primary cardiac myocytes assessed as increase in cell survival rate at 10^-5 mol/L by MTT assay. Format: functional, Cardiac muscle cell. The method in brief:
as §1

Assay [3] in a line: Antiischemic activity against Na2S2O4-induced hypoxia/reoxygenation cell injury in neonatal rat primary cardiac myocytes assessed as increase in cell survival rate at 10^-4 mol/L by MTT assay. The format is functional, Cardiac muscle cell. The method in brief: as §1
In general terms: Formazan colour is commonly taken as a measure of viable cells.

Assay [4] is described as follows: Antiischemic activity against Na2S2O4-induced hypoxia/reoxygenation cell injury in neonatal rat primary cardiac myocytes assessed as cell viability at 10^-6 mol/L by MTT assay. Format: functional. The note with it: Cardiac muscle cell. The method in brief:
as §1

Assay [5] in a line: Antiischemic activity against Na2S2O4-induced hypoxia/reoxygenation cell injury in neonatal rat primary cardiac myocytes assessed as cell viability at 10^-5 mol/L by MTT assay. Format: functional. The note with it: Cardiac muscle cell. The method in brief: as §1
Assay [6] can be described thus: Antiischemic activity against Na2S2O4-induced hypoxia/reoxygenation cell injury in neonatal rat primary cardiac myocytes assessed as cell viability at 10^-4 mol/L by MTT assay. Format: functional. The note with it: Cardiac muscle cell. The method in brief:
as §1

These results are taken from ChEMBL document CHEMBL1828582, “Synthesis and Na+/H+ exchanger inhibitory activity of benzoylguanidine derivatives” (Eur J Med Chem, 2011).

`COc1ccc(CN2CCN(Cc3ccc(C(=O)N=C(N)N)cc3[N+](=O)[O-])CC2)c(OC)c1OC`: the values for the Activity in assay [1], in assay [2] and in assay [3] were 50.41%, 59.78% and 69.24%, respectively. The MTT OD at 1 µM in assay [4] stood at 0.37 absorbance. Moreover, in assay [5], the MTT OD at 10 µM stood at 0.44 absorbance. Besides, the MTT OD at 100 µM in assay [6] amounted to 0.532 absorbance.
Regarding `COc1ccc(CN2CCN(CCOc3ccc(C(=O)NC(=N)N)cc3NC(=O)c3sccc3C)CC2)c(OC)c1OC`, the Activity in assay [1] turned out to be 53.22%; in assay [2] it was 61.63%; in assay [3] it was 72.41%. Besides, in assay [4], the MTT OD at 1 µM came to 0.391 absorbance. Further, the MTT OD at 10 µM in assay [5] came to 0.454 absorbance. Also, the MTT OD at 100 µM in assay [6] came out at 0.556 absorbance.
Turning to `COc1ccc(CN2CCN(CCOc3ccc(C(=O)NC(=N)N)cc3NC(=O)c3ccc(Cl)cc3Cl)CC2)c(OC)c1OC`, the Activity was 49.27% in assay [1], 55.52% in assay [2] and 58.33% in assay [3]. Also, in assay [4], the MTT OD at 1 µM came to 0.362 absorbance. The MTT OD at 10 µM in assay [5] turned out to be 0.409 absorbance. The MTT OD at 100 µM in assay [6] turned out to be 0.488 absorbance.
As to `COc1ccc(CN2CCN(CCOc3ccc(C(=O)NC(=N)N)cc3NC(=O)c3ccccc3[N+](=O)[O-])CC2)c(OC)c1OC`, the Activity was 48.05% in assay [1], 51.45% in assay [2] and 56.48% in assay [3]. For the same molecule, in assay [4], the MTT OD at 1 µM came to 0.353 absorbance. Besides, the MTT OD at 10 µM in assay [5] is 0.379 absorbance. Also, in assay [6], the MTT OD at 100 µM is 0.434 absorbance.
